Assay results reported in ChEMBL document CHEMBL4043075, “Development of Fluorinated Analogues of Perhexiline with Improved Pharmacokinetic Properties and Retained Efficacy” (J Med Chem, 2017).
The source made the active and inactive calls. The calls are words filed in the database; no cut-off is given here.

Experiments:
[1] = Stability of the compound in pH 7.4 PBS buffer at 37 degC after 1 hr; assay type: physicochemical; details: pH 7.4, 1 h
How it was run: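 Compound incubated 1 h in pH 7.4 PBS at 37 °C, then checked for decomposition.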

[2] = Half life in Sprague-Dawley rat liver microsomes at 3 uM up to 45 mins in presence of NADPH by LC-MS/MS analysis; assay type: ADME, microsome
[3] = Half life in human liver microsomes at 3 uM up to 45 mins in presence of NADPH by LC-MS/MS analysis; assay type: ADME, microsome
[4] = molecular target: T1, Carnitine O-palmitoyltransferase 1, muscle isoform (Rattus norvegicus, UniProt Q63704); assay: Inhibition of Wistar rat heart mitochondrial CPT-1 assessed as reduction in conversion of palmitoyl CoA and L-carnitine into palmitoylcarnitine preincubated for 3 mins followed by L-carnitine and palmitoyl CoA addition measured for 3.5 mins by spectrophotometric analysis
T1 sequence (Q63704 whole entry): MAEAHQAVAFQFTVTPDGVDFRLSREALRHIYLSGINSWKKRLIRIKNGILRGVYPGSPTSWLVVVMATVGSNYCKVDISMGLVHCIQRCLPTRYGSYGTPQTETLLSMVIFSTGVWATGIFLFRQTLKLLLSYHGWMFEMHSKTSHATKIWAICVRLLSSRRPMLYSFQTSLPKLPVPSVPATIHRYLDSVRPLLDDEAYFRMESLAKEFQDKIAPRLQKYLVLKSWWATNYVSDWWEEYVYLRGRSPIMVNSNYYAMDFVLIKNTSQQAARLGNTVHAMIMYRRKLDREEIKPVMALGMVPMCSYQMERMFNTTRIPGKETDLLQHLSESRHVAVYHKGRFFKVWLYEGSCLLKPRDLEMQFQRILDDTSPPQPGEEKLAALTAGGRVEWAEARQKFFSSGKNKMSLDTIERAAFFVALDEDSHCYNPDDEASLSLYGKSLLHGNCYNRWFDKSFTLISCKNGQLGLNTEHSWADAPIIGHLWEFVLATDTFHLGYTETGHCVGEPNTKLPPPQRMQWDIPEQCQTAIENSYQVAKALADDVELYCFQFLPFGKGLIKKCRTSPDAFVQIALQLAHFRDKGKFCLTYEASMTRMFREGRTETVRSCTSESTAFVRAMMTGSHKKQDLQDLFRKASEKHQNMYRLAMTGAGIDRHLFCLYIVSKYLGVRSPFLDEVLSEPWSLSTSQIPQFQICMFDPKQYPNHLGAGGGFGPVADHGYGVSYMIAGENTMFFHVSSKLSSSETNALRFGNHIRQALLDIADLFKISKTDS

CYP2D6 = CYP2D6 (Homo sapiens, UniProt P10635); assay: Drug metabolism assessed as human CYP2D6-mediated compound degradation by measuring half life at 5 uM up to 45 mins in presence of NADPH by LC-MS/MS analysis; assay type: ADME
CYP2D6, sequence (P10635 whole entry, the tested form may be a part): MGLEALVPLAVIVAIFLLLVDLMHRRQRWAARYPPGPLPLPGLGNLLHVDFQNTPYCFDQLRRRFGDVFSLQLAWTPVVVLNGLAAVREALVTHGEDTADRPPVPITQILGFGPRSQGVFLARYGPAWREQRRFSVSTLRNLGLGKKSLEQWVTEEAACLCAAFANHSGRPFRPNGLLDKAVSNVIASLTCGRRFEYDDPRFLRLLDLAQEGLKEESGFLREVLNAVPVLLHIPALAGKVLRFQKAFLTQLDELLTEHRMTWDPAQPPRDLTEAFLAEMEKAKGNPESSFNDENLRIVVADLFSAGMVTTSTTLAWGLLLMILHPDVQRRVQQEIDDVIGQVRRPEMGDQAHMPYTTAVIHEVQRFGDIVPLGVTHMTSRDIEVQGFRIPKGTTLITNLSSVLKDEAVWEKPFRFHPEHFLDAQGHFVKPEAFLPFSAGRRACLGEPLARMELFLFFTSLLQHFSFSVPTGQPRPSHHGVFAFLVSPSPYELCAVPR

Heart = assay: Cardioprotective activity against Langendorff perfused C57BL/6 mouse heart assessed as lusitropic effect at 2 uM measured for 40 mins reperfusion period in presence of high fat; assay type: functional, tissue-based
How it was run: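 Isolated C57BL/6 hearts (25-30 g) retrogradely perfused at constant 80 mmHg, 37 °C, 95% O2/5% CO2, with modified Krebs containing 1.2 mM sodium palmitate conjugated to 3% BSA. After 10 min stabilisation, 30 min perfusion with control buffer or compound at 2 or 10 µM. LVdP/dt max and min derived from LV pressure over 40 min; mean ± SEM, n = 12-19, 1-way ANOVA with Bonferroni.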

Row | SMILES | Stability [1] | half-life at 3 µM [2] [min] | half-life at 3 µM [3] [min] | IC50 [4] [µM] | half-life at 5 µM (CYP2D6) [min] | Activity (Heart)
1 | C1CCC(C(CC2CCCCN2)C2CC2)CC1 (stereo unspecified) | Stable | 3 | 124 |  |  | 
2 | C1CCC(CC(C2CCCC2)C2CCCC2)NC1 (stereo unspecified) | Stable | 14 | 50 | 19 |  | 
3 | C1CCC(C(CC2CCCCN2)C2CCC2)CC1 (stereo unspecified) | Stable | 10 | > 200 |  |  | 
4 | FC1CCC(C(CC2CCCCN2)C2CCC(F)CC2)CC1 (stereo unspecified) | Unstable |  |  |  |  | 
5 | CC1(C)CCC(C(CC2CCCCN2)C2CCCCC2)CC1 (stereo unspecified) | Stable | 20 | 77 |  |  | 
6 | C1CCC(C(CC2CCCCN2)C2CCOCC2)CC1 (stereo unspecified) | Stable | 31 | 84 | 715 | 7 | 
7 | Fc1ccc(C(CC2CCCCN2)C2CCCCC2)cc1 (stereo unspecified) | Stable | 7 | 79 |  |  | 
8 | CC(C)(COP(=O)(O)OP(=O)(O)OC[C@H]1O[C@@H](n2cnc3c(N)ncnc32)[C@H](O)[C@@H]1OP(=O)(O)O)[C@@H](O)C(=O)NCCC(=O)NCCSC(=O)CC(=O)O [MALONYL-COENZYME A] |  |  |  | 1.2 |  | 
9 | FC1CCC(C(CC2CCCCN2)C2CCCCC2)CC1 (stereo unspecified) | Unstable | 11 | 65 |  | 16 | 
10 | C1CCC(C(C[C@@H]2CCCCN2)C2CCCCC2)CC1 |  | 11 | 65 | 14 |  | 
11 | C1CCC(C(CC2CCCCN2)C2CCCCC2)CC1 (racemic) |  |  |  |  |  | Active
